Reference: ChEMBL document CHEMBL1134630, “Synthesis, DNA cross-linking activity, and cytotoxicity of dimeric mitomycins” (J Med Chem, 2001)
Converted amounts (≈) assume the structure as drawn.

Experiments:
[1] = test system: KB; assay: in vitro anticancer activity against cultured KB(epidermoid) human tumor cell line; assay type: functional, cell-based
Summary of the method: (§1)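 Human tumour cell lines grown in RPMI-1640 with 25 mM HEPES, 2% NaHCO3, 10% fetal bovine serum and 100 μg/mL kanamycin at 37 °C under 5% CO2. Cells had 3 days of continuous compound exposure in 96-well plates. Fixed with 10% TCA and stained with 0.4% sulforhodamine B; dye dissolved in 20 mM Tris pH 8.0 and read at 562 nm. Treatments run in duplicate. IC50 interpolated from fitted dose-response curves.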

[2] = test system: U-87 MG; assay: in vitro anticancer activity against cultured U87MG (glioblastoma) human tumor cell line; assay type: functional, cell-based, U-87MG ATCC; summary of the method: as §1
[3] = test system: A549; assay: in vitro anticancer activity against cultured A549 human tumor(lung) cell line; assay type: functional, cell-based; summary of the method: as §1
[4] = test system: HepG2; assay: in vitro inhibition of tumor cell growth in cultured HepG2 human tumor cell line; assay type: functional, cell-based; summary of the method: as §1
[5] = test system: MCF7; assay: in vitro inhibition of tumor cell growth in cultured MCF-7 human tumor cell line; assay type: functional, cell-based; summary of the method: as §1
[6] = test system: HCT-8; assay: in vitro inhibition of tumor cell growth in cultured HCT-8 human tumor cell line; assay type: functional, cell-based; summary of the method: as §1
[7] = test system: PC-3; assay: in vitro inhibition of tumor cell growth in cultured PC-3 human tumor cell line; assay type: functional, cell-based; summary of the method: as §1
[8] = Mean IC50 for all seven tumor cell lines was determined; assay type: functional; summary of the method: as §1
[9] = test system: U-87 MG; assay: in vitro inhibition of tumor cell growth in cultured U87MG human tumor cell line; assay type: functional, cell-based, U-87MG ATCC; summary of the method: as §1
[10] = test system: A549; assay: in vitro inhibition of tumor cell growth in cultured A549 human tumor cell line; assay type: functional, cell-based; summary of the method: as §1
[11] = test system: KB; assay: in vitro inhibition of tumor cell growth in cultured KB human tumor cell line; assay type: functional, cell-based; summary of the method: as §1

| SMILES | IC50 [1] | IC50 [2] | IC50 [3] | IC50 [4] | IC50 [5] | IC50 [6] | IC50 [7] | Mean IC50 [8] | IC50 [9] | IC50 [10] | IC50 [11] |
| --- | --- | --- | --- | --- | --- | --- | --- | --- | --- | --- | --- |
| CO[C@@]12[C@H](COC(N)=O)C3=C(C(=O)C(C)=C(NCc4ccc(CNC5=C(C)C(=O)C6=C(C5=O)[C@@H](COC(N)=O)[C@@]5(OC)[C@H]7NC7CN65)cc4)C3=O)N1CC1N[C@@H]12 (stereo partly specified) | > 1 µg/mL | > 1 µg/mL | > 1 µg/mL |  |  |  |  |  |  |  |  |
| CO[C@@]12[C@H](COC(N)=O)C3=C(C(=O)C(C)=C(Nc4ccc(CCc5ccc(NC6=C(C)C(=O)C7=C(C6=O)[C@@H](COC(N)=O)[C@@]6(OC)[C@H]8NC8CN76)cc5)cc4)C3=O)N1CC1N[C@@H]12 (stereo partly specified) | 0.215 µg/mL (≈ 0.254 µM) | 0.51 µg/mL (≈ 0.602 µM) | 0.095 µg/mL (≈ 0.112 µM) | 0.16 µg/mL (≈ 0.189 µM) | 0.21 µg/mL (≈ 0.248 µM) | 0.11 µg/mL (≈ 0.13 µM) | 0.2 µg/mL (≈ 0.236 µM) | 0.2 µg/mL |  |  |  |
| CO[C@@]12[C@H](COC(N)=O)C3=C(C(=O)C(C)=C(Nc4ccc(Oc5ccc(NC6=C(C)C(=O)C7=C(C6=O)[C@@H](COC(N)=O)[C@@]6(OC)[C@H]8NC8CN76)cc5)cc4)C3=O)N1CC1N[C@@H]12 (stereo partly specified) | 0.064 µg/mL (≈ 0.0767 µM) | 0.32 µg/mL (≈ 0.383 µM) | 0.062 µg/mL (≈ 0.0743 µM) | 0.05 µg/mL (≈ 0.0599 µM) | 0.14 µg/mL (≈ 0.168 µM) | 0.06 µg/mL (≈ 0.0719 µM) | 0.08 µg/mL (≈ 0.0958 µM) | 0.11 µg/mL |  |  |  |
| CO[C@@]12[C@H](COC(N)=O)C3=C(C(=O)C(C)=C(Nc4ccccc4)C3=O)N1C[C@@H]1N[C@@H]12 |  |  |  | 0.05 µg/mL (≈ 0.122 µM) | 0.06 µg/mL (≈ 0.146 µM) | 0.004 µg/mL (≈ 0.00975 µM) | 0.11 µg/mL (≈ 0.268 µM) | 0.09 µg/mL | 0.26 µg/mL (≈ 0.633 µM) | 0.02 µg/mL (≈ 0.0487 µM) | 0.13 µg/mL (≈ 0.317 µM) |
| CO[C@@]12[C@H](COC(N)=O)C3=C(C(=O)C(C)=C(N)C3=O)N1C[C@H]1[C@@H]2N1C(=O)CCCCC(=O)N1[C@@H]2CN3C4=C(C(=O)C(N)=C(C)C4=O)[C@H](COC(N)=O)[C@]3(OC)[C@@H]21 | > 1 µg/mL | > 1 µg/mL | 0.76 µg/mL (≈ 0.976 µM) |  |  |  |  |  |  |  |  |
| CO[C@@]12[C@H](COC(N)=O)C3=C(C(=O)C(C)=C(N)C3=O)N1C[C@H]1[C@@H]2N1C(=O)CCCCCC(=O)N1[C@H]2[C@@H]1CN1C3=C(C(=O)C(N)=C(C)C3=O)[C@@H](COC(N)=O)[C@@]21OC | > 1 µg/mL | > 1 µg/mL | 0.68 µg/mL (≈ 0.858 µM) |  |  |  |  |  |  |  |  |
| CO[C@@]12[C@H](COC(N)=O)C3=C(C(=O)C(C)=C(N)C3=O)N1C[C@H]1[C@@H]2N1C(=O)CCCC(=O)N1[C@H]2[C@@H]1CN1C3=C(C(=O)C(N)=C(C)C3=O)[C@@H](COC(N)=O)[C@@]21OC | > 1 µg/mL | > 1 µg/mL | 0.67 µg/mL (≈ 0.876 µM) |  |  |  |  |  |  |  |  |
| CO[C@@]12[C@H](COC(N)=O)C3=C(C(=O)C(C)=C(NCCCOCCCNC4=C(C)C(=O)C5=C(C4=O)[C@@H](COC(N)=O)[C@@]4(OC)[C@H]6NC6CN54)C3=O)N1CC1N[C@@H]12 (stereo partly specified) | > 1 µg/mL | > 1 µg/mL | > 10 µg/mL |  |  |  |  |  |  |  |  |
| CO[C@@]12[C@H](COC(N)=O)C3=C(C(=O)C(C)=C(NCCCNCCCNC4=C(C)C(=O)C5=C(C4=O)[C@@H](COC(N)=O)[C@@]4(OC)[C@H]6NC6CN54)C3=O)N1CC1N[C@@H]12 (stereo partly specified) | > 1 µg/mL | > 1 µg/mL | > 1 µg/mL |  |  |  |  |  |  |  |  |
| CO[C@@]12[C@H](COC(N)=O)C3=C(C(=O)C(C)=C(NCCOCCNC4=C(C)C(=O)C5=C(C4=O)[C@@H](COC(N)=O)[C@@]4(OC)[C@H]6NC6CN54)C3=O)N1CC1N[C@@H]12 (stereo partly specified) |  | > 10 µg/mL | > 10 µg/mL |  |  |  |  |  |  |  |  |
| CO[C@@]12[C@H](COC(N)=O)C3=C(C(=O)C(C)=C(NCCNCCNC4=C(C)C(=O)C5=C(C4=O)[C@@H](COC(N)=O)[C@@]4(OC)[C@H]6NC6CN54)C3=O)N1CC1N[C@@H]12 (stereo partly specified) | 0.98 µg/mL (≈ 1.33 µM) | > 1 µg/mL | > 1 µg/mL |  |  |  |  |  |  |  |  |
| CO[C@@]12[C@H](COC(N)=O)C3=C(C(=O)C(C)=C(N)C3=O)N1C[C@H]1[C@@H]2N1C(=O)CCC(=O)N1[C@@H]2CN3C4=C(C(=O)C(N)=C(C)C4=O)[C@H](COC(N)=O)[C@]3(OC)[C@@H]21 | > 1 µg/mL | > 1 µg/mL | 0.67 µg/mL (≈ 0.892 µM) |  |  |  |  |  |  |  |  |
| COC1=C(C)C(=O)C2=C(C1=O)[C@@H](COC(N)=O)[C@@]1(OC)[C@H]3N[C@H]3CN21 [MITOMYCIN A] | 0.008 µg/mL (≈ 0.0229 µM) | 0.009 µg/mL (≈ 0.0258 µM) | 0.006 µg/mL (≈ 0.0172 µM) | 0.008 µg/mL (≈ 0.0229 µM) | 0.045 µg/mL (≈ 0.129 µM) | 0.006 µg/mL (≈ 0.0172 µM) | 0.02 µg/mL (≈ 0.0573 µM) | 0.014 µg/mL |  |  |  |
| CO[C@@]12[C@H](COC(N)=O)C3=C(C(=O)C(C)=C(N)C3=O)N1C[C@@H]1N[C@@H]12 [MITOMYCIN] | 0.1 µg/mL (≈ 0.299 µM) | 0.97 µg/mL (≈ 2.9 µM) | 0.08 µg/mL (≈ 0.239 µM) | 0.36 µg/mL (≈ 1.08 µM) | 0.45 µg/mL (≈ 1.35 µM) | 0.15 µg/mL (≈ 0.449 µM) | 1.55 µg/mL (≈ 4.64 µM) | 0.63 µg/mL |  |  |  |
